Measured values pooled from the literature.
Protocols differ between the studies behind these lines.
Target: Testis-specific serine/threonine-protein kinase 2 (TSSK2, Homo sapiens, UniProt Q96PF2)
One construct used (Q96PF2 1-358): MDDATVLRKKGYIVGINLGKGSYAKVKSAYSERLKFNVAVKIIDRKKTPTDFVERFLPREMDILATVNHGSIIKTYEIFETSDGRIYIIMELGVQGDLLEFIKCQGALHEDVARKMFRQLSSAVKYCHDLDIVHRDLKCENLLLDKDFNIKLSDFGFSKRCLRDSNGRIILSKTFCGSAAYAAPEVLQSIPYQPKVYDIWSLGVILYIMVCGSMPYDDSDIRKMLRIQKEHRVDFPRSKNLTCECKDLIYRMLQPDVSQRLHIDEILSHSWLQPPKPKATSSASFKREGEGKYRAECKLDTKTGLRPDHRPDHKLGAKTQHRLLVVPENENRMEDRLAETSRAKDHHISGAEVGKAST

CCN(CC)CCNC(=O)c1c(C)[nH]c(/C=C2\C(=O)Nc3ccc(F)cc32)c1C
inhibition (enzyme activity; inhibitor; 10 µM): 54%

COc1cc2ncnc(Nc3ccc(Oc4ccccc4)cc3C)c2cc1OC
inhibition (enzyme activity; inhibitor; 1 µM): -1%

O=C(Nc1cnn(-c2csc(C(=O)NC3COC3)c2)c1)Nc1ccccc1Cl
remaining activity (enzyme activity; inhibitor; 5 µM): 91.5%

Cc1ccc(Nc2nccc(N(C)c3ccc4c(C)n(C)nc4c3)n2)cc1S(N)(=O)=O
inhibition (enzyme activity; inhibitor; 10 µM): 5%

Cc1ccc(NC(=O)c2ccc(C)c(C(F)(F)F)c2)cc1C#Cc1nn(C2CCC(O)CC2)c2ncnc(N)c12 (stereo not shown)
remaining signal (cell-free assay; 10 µM): 96%

CC(C)(O)[C@H]1CC[C@H](Nc2ccc3ncc(-c4cccc(C(F)(F)F)c4)n3n2)CC1
remaining activity (enzyme activity; inhibitor; 1 µM): 101%

CCN(CC)c1ccc(C2=NNC(=O)CC2C)cc1[N+](=O)[O-] (stereo not shown)
remaining activity (enzyme activity; inhibitor; 10 µM): 96%

CCCS(=O)(=O)Nc1ccc(F)c(C(=O)c2c[nH]c3ncc(-c4ccc(Cl)cc4)cc23)c1F
inhibition (enzyme activity; inhibitor; 1 µM): < 10%

O=C1Nc2ccc(Cl)cc2C1=Cc1cc(Cl)c(O)c(Cl)c1
remaining signal (cell-free assay; 0.5 µM): 94.4%

CNC(=O)c1cc(Oc2ccc(NC(=O)Nc3ccc(Cl)c(C(F)(F)F)c3)cc2)ccn1
inhibition (enzyme activity; inhibitor; 0.3 µM): -4%

Cc1cnc(NC2CCOCC2)nc1-n1cnc(C(=O)NC(CN)c2cc(F)cc(Cl)c2)c1 (stereo not shown)
remaining activity (enzyme activity; inhibitor; radiometric; 1 µM): 108%

CC(C)(C)c1nc(-c2cccc(NS(=O)(=O)c3c(F)cccc3F)c2F)c(-c2ccnc(N)n2)s1
remaining activity (enzyme activity; inhibitor; radiometric; 1 µM): 86%

COc1cc(Cl)c(C(=O)N[C@@H](CN[C@H]2CC[C@@H](N)CC2)Cc2ccc(C#N)cc2)cc1-c1ccc(CN[C@H](C)c2ccc(C)cc2)o1
remaining activity (enzyme activity; inhibitor; 1 µM): 101%
